Screens deposited in PubChem BioAssay by Broad Institute.
Hits are enriched below; roughly 0.58% of the tested compounds scored in any of these assays.
miR-122 sensor = blocks miR-122 activity in Huh7 sensor cells. Huh7 miR-122 Renilla luciferase sensor, 48 h; neutral wells = 0, positive control = 100. activation (reporter increase), % at 12.5 µM. 340,000 compounds, 0.3% hits. AID 602342;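 active = mean replicate activation score at least 90 and every replicate individually at or above 90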;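 also: higher luciferase means less miR-122 activity so hits act as miR-122 inhibitors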
Cneo AK release = causes C. neoformans cell lysis. adenylate kinase release luminescence, 4 h; normalised: neutral wells 0, clomiphene wells 100. lysis activity, % at 15 µM. 360,000 compounds, 0.2% hits;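 active = mean lysis activity across replicates of at least 80%, whatever share of replicates individually reach that level; inactive = mean lysis activity below 80%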
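Material: C. neoformans cells | Amount: Yeast cell density of 5 × 10^6 cells/mL | Medium: Fresh YPD growth medium | Dosing: Single dose | Times: Static 4 h at 37 °C with compound, 1 h detection | Detection: AK luminescence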
PDI turbidity = blocks human protein disulfide isomerase activity. PDI insulin aggregation turbidity, A650, 90 min. 350,000 compounds, 0.052% hits. inhibition, % at 10 µM. P07237;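 active = mean inhibition across replicates of 30% or more, whatever share of single replicates reach that level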
PglD DTNB = inhibitors of Campylobacter jejuni PglD acetyltransferase; purified PglD enzyme, DTNB colorimetric CoA detection; inhibition, % at 12.5 µM; 360,000 compounds, 0.098% hits; in the data active = inhibition above about 16%, passing the limit was not always enough
ERp5 inh = ERp5 (human) disulfide isomerase inhibition | ERp5 insulin aggregation, absorbance 650 nm, 90 min | 350,000 compounds, 0.05% hits | inhibition, % at 9.99 µM | Q15084;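 active = mean replicate inhibition above about 25%, with every replicate also reaching it, limit read from the data, passing the limit was not always enough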
Target sequence (Q15084 whole entry, looked up): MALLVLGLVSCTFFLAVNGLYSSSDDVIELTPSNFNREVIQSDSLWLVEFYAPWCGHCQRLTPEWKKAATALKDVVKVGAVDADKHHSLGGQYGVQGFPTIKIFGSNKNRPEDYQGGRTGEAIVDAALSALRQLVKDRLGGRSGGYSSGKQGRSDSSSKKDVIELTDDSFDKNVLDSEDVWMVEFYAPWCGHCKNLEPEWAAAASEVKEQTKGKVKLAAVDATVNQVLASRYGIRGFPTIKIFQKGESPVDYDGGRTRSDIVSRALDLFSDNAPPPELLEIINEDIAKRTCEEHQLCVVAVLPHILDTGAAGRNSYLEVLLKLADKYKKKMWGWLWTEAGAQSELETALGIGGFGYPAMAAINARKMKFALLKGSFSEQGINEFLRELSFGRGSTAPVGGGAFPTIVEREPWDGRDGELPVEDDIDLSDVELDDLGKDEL
PvdQ acylase = P. aeruginosa PvdQ acylase inhibition | purified PvdQ acylase, fluorescence plate reader | inhibition, % at 10 µM | 340,000 compounds, 0.063% hits; in the data active = inhibition above about 30%, passing the limit was not always enough;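 also: 0% = vehicle neutral wells and 100% = reference inhibitor wells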
* marks the source's active call; other numbers are inactive results; / = no result shown; ! = a repeat was not active; [ ] = another dose, or the depositor's remark.

SMILES	miR-122 sensor	Cneo AK release	PDI turbidity	PglD DTNB	ERp5 inh	PvdQ acylase
C[C@H]1CN([C@@H](C)CO)S(=O)(=O)c2ccc(C3=CCCC3)cc2O[C@@H]1CN(C)S(=O)(=O)c1cn(C)cn1	45[16.7 µM]	-2	/	1	1	/
Cc1ccccc1-c1ccc2c(c1)O[C@@H](CN(C)C(=O)c1ccccn1)[C@H](C)CN([C@H](C)CO)S2(=O)=O	2[16.7 µM]	-3	/	2	-2	/
C[C@@H]1CN([C@@H](C)CO)C(=O)c2cc(C#CC3CCCCC3)cnc2O[C@@H]1CN(C)S(=O)(=O)c1ccccc1	1[16.7 µM]	-3	/	5	29*	/
C[C@@H]1CN([C@H](C)CO)S(=O)(=O)c2ccc(C#CC3CC3)cc2O[C@H]1CN(C)CC1CCOCC1	13[16.7 µM]	85*	/	1	-3	/
COc1ccc(CN(C)C[C@H]2Oc3ccc(NC(=O)Nc4ccc(F)cc4)cc3CC(=O)N([C@@H](C)CO)C[C@H]2C)cc1	-11[16.7 µM]	1	/	1	0	/
O=C(NC1CCCCC1)c1cc(Cl)ccc1[N+](=O)[O-]	/	1	-16	-9	/	62*
CC(C)(C)OC(=O)CC[C@@]12N=C(c3ccc(OCCCO)cc3)O[C@@H]1c1ccccc1CN(C(=O)c1ccccc1)C2=O	/	-15	/	-2	1	/
CCC(=O)N1C[C@@H](C)[C@H](OC)CN(C)C(=O)c2cc(NS(C)(=O)=O)ccc2OC[C@H]1C	-2[16.7 µM]	-3	/	3	2	/
CC(C)CCC(CC(C)O)C(=O)NNC(=S)Nc1ccccc1 (configuration not stated)	152*	2	-2	-3	-2	-14
CC(=O)c1cccc(OCC(=O)Nc2cc(S(=O)(=O)N3CCOCC3)ccc2N2CCCC2)c1	/	/	-1	/	7	-3
COc1ccccc1NS(=O)(=O)c1cc(NC(=O)c2cccs2)ccc1N1CCOCC1	112*	/	2	/	-3	11
O=C(N[C@H]1CC[C@@H](CCn2cc(-c3ccccc3)nn2)O[C@H]1CO)c1cnccn1	/	-1	/	-1	0	/
O=C(CCCCCCC(=O)Nc1ccccc1)NO	232*	0	0	0	4	-14
CC(C)c1ccc(NC(=S)NCc2cccs2)cc1	102*	19	4	-1	/	-13
C[C@@H]1CN([C@H](C)CO)C(=O)c2cc(NC(=O)NC3CCCCC3)ccc2O[C@@H](C)CCCCO[C@@H]1CN(C)Cc1ccncc1	0[16.7 µM]	3	/	-1	2	/
O=CNC1(c2ccccc2)CCCCC1	/	/	1	/	4	94*
CC(C)NC(=O)N(C)C[C@@H]1OCCCC[C@@H](C)Oc2ccc(NC(=O)c3ccccc3)cc2C(=O)N([C@@H](C)CO)C[C@@H]1C	-3[16.7 µM]	-1	/	2	-1	/
C[C@H]1CN([C@@H](C)CO)C(=O)c2cccc(NC(=O)Nc3cccc4ccccc34)c2O[C@@H]1CN(C)C(=O)Nc1ccc(C(F)(F)F)cc1	1[16.7 µM]	-5	/	4	79*	/
CCOC(=O)N1CCN(c2ccc(Cl)cc2)CC1	-2	-1	9	14	-3	44*
S=C(Nc1ccccc1Cl)NC1CCCCCC1	149*	59	1	3	1	0
O=C(Nc1cccc(F)c1)N1CC(=O)N2[C@@H](CO)[C@H](c3ccc(C#CC4CC4)cc3)[C@@H]2C1	/	/	/	/	-10	/
CN(C)C(=O)c1ccc(-c2ccc([C@H]3[C@H]4CN(CCC(F)(F)F)CCCCN4[C@H]3CO)cc2)cc1	54[16.7 µM]	85*	/	3	9	/
Cc1cc(C)nc(N(C#N)Cc2ccc(Cl)cc2)n1	/	/	-2	/	-3	36*
CC(C)CC#Cc1ccc2c(c1)O[C@@H](CN(C)C(=O)c1cccnc1)[C@@H](C)CN([C@@H](C)CO)S2(=O)=O	16[16.7 µM]	-5	/	4	-3	/
COC(=O)c1noc(-c2ccc(C)cc2)n1	-1	0	-1	0	/	-3
SMILES	miR-122 sensor	Cneo AK release	PDI turbidity	PglD DTNB	ERp5 inh	PvdQ acylase
Cc1cc(C)cc(C(O)c2ncc(-c3ccccc3C)[nH]2)c1 (configuration not stated)	/	2	1	-1	8	/
C[C@@H]1CN([C@H](C)CO)S(=O)(=O)c2ccc(-c3ccc(F)cc3)cc2O[C@@H]1CN(C)CC1CC1	6[16.7 µM]	-3	/	-1	27*	/
COc1cc(/C=C/C(=O)Nc2ccc(N3CCCCC3)c(S(=O)(=O)Nc3ccccc3Cl)c2)cc(OC)c1OC	289*	/	13	/	/	3
Cc1sc(NC(=O)CCl)c(C(=O)c2ccccc2)c1C	-6	3	72*	-1	/	6
O=C(Nc1sc2c(c1C(=O)O)CCCCC2)c1ccco1	208*	-5	0	2	/	-5
CCOC(=O)c1ccc(Nc2ncccc2[N+](=O)[O-])cc1	-2	-1	20	0	-7	44*
CN(C)CCCn1c(=O)n(C2CCCCC2)c(=O)c2c3c(sc21)CCCCC3	0	88*	19	-3	-1	0
O=C(C[C@H]1C[C@@H]2c3cc(NC(=O)NC4CCCC4)ccc3O[C@@H]2[C@H](CO)O1)NCc1cc(F)ccc1F	-1[16.7 µM]	-2	/	7	/	/
C[C@@H]1CCCCO[C@@H](CN(C)C(=O)CCC(F)(F)F)[C@@H](C)CN([C@H](C)CO)C(=O)c2cc(NS(=O)(=O)c3ccc(Cl)cc3)ccc2O1	-2[16.7 µM]	4	/	9	3	/
COC(=O)c1cc(S(=O)(=O)N2CCOCC2)c(Cl)cc1N1CCOCC1	-3	1	-3	2	/	-3
COc1ccc(C#Cc2ccc3c(c2)[C@H]2[C@H](CCN2C(=O)c2ccccc2F)[C@H](CO)N3)cc1	5[16.7 µM]	9	/	1	1	/
CN(C(=O)CCn1c(=S)oc2ccccc21)c1ccc(F)cc1	/	/	-7	/	4	36*
COc1cccc(S(=O)(=O)Nc2ccc3c(c2)[C@H]2C[C@@H](CC(=O)NCc4ccccc4F)O[C@H](CO)[C@H]2O3)c1	-7[16.7 µM]	1	/	4	-1	/
CO[C@H]1CN(C)C(=O)c2cc(NS(=O)(=O)CC(F)(F)F)ccc2OC[C@@H](C)N(Cc2cccnc2)C[C@@H]1C	/	88*	/	3	3	/
CO[C@H]1O[C@H](CO)[C@@H](OC(=O)Nc2cccc(F)c2)[C@H](OC(=O)Nc2ccc3c(c2)OCO3)[C@@H]1OC(=O)Nc1ccc2c(c1)OCO2	/	-1	/	1	2	/
CN1C(=O)S/C(=C\c2ccc(-n3cncn3)cc2)C1=O	-20	-1	-4	-2	0	48*
